Results on 13 compounds are retold here after ChEMBL document CHEMBL2021897, “Synthesis and SAR of 1,3-thiazolyl thiophene and pyridine derivatives as potent, orally active and S1P₃-sparing S1P₁ agonists” (Bioorg Med Chem Lett, 2012).

The test system of one assay is Rattus norvegicus. Nature of the assay: Immunosuppressive activity in LEW rat transplanted with spleen cells of WKAH rat assessed as inhibition of enlargement of draining popliteal lymph node at 1 mg/kg, po qd for 4 days. Type of assay: functional. Conditions: 96 h. In outline: (§1)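 Spleen cells from WKAH rats were injected into the footpads of LEW rats to induce draining popliteal lymph node enlargement. Dosing was oral, once daily for four days from the day of cell injection (day 0). Lymph node weight was measured on day 4. Values are the mean of five rats; ID50 is derived from at least three doses.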
Regarding `CCc1cc(CN2CC(C(=O)O)C2)sc1-c1ncc(-c2ccc(OC(C)C)c(Cl)c2)s1`, the inhibition in vivo at 1 mg/kg was 54%.
Turning to `CCCc1cc(-c2cnc(-c3sc(CN4CC(C(=O)O)C4)cc3CC)s2)ccc1OC(C)C`, the inhibition in vivo at 1 mg/kg turned out to be 73%.

The target in the next assay is Sphingosine 1-phosphate receptor 3 (Homo sapiens, UniProt Q99500). Nature of the assay: Agonist activity at human S1P3 receptor by [S35]GTPgammaS binding assay. Type of assay: functional.
Sequence of Sphingosine 1-phosphate receptor 3 (Q99500 whole entry): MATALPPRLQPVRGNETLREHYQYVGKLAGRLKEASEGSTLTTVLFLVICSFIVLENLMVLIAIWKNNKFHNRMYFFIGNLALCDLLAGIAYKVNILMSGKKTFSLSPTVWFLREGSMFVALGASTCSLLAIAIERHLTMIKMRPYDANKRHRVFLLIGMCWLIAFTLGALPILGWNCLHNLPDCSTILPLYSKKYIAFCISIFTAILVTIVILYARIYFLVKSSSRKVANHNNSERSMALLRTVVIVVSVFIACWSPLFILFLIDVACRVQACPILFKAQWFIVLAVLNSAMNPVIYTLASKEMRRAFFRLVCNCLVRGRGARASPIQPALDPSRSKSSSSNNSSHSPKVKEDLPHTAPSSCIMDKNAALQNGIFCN
Conditions: not given
The method, boiled down: (§2)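 GTPγS binding at human S1P1 and S1P3 receptors. EC50 is the mean of two experimental determinations.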
`CCc1cc(-c2ncc(-c3ccc(CN4CC(C(=O)O)C4)nc3CC)s2)ccc1CC(C)C` showed a concentration giving a half-maximal response (EC50) above 20000 nM.
`CCc1cc(CN2CC(C(=O)O)C2)sc1-c1ncc(-c2ccc(C(C)C)c(C)c2)s1` came in with a 50% effective concentration (EC50) above 20000 nM.
As for `CCc1cc(-c2cnc(-c3sc(CN4CC(C(=O)O)C4)cc3CC)s2)ccc1OC(C)C`, the half-maximal effective concentration (EC50) was above 20000 nM.
For `CCc1cc(CN2CC(C(=O)O)C2)sc1-c1cnc(-c2ccc(OC(C)C)c(C)c2)s1`, the concentration for a half-maximal effect (EC50) was above 20000 nM.
Still for that read-out and setting: the value for `CCc1nc(CN2CC(C(=O)O)C2)ccc1-c1cnc(-c2ccc(CC(C)C)c(C)c2)s1` was above 20000 nM.
Turning to `CCc1cc(CN2CC(C(=O)O)C2)sc1-c1ncc(-c2ccc(OC(C)C)c(C(C)C)c2)s1`, the EC50 was above 20000 nM.
The same measure, in the same setting: under `CCc1cc(CN2CC(C(=O)O)C2)sc1-c1ncc(-c2ccc(Oc3ccccc3)cc2)o1` stands above 20000 nM.
On to `CCc1cc(CN2CC(C(=O)O)C2)sc1-c1cnc(-c2ccc(Oc3ccccc3)cc2)o1`, for which the EC50 is above 20000 nM.
In the case of `CCc1cc(CN2CC(C(=O)O)C2)sc1-c1ncc(-c2ccc(OC(C)C)c(F)c2)s1`, the half-maximal effective concentration (EC50) was above 20000 nM.
`CCc1cc(CN2CC(C(=O)O)C2)sc1-c1nnc(-c2ccc(Oc3ccccc3)cc2)o1` came in with a concentration for a half-maximal effect (EC50) above 20000 nM.
On the same count and under the same terms, the value for `CCc1cc(CN2CC(C(=O)O)C2)sc1-c1ncc(-c2ccc(OC(C)C)c(Cl)c2)s1` was above 20000 nM.
Consider `CCCc1cc(-c2cnc(-c3sc(CN4CC(C(=O)O)C4)cc3CC)s2)ccc1OC(C)C`, for which a half-maximal response (EC50) required 400 nM.
Still for that read-out and setting: the value for `CCc1cc(CN2CC(C(=O)O)C2)sc1-c1ncc(-c2ccc(O[C@@H](C)CC)c(C)c2)s1` was above 20000 nM.

The next assay deals with Rattus norvegicus. Nature of the assay: Immunosuppressive activity in po dosed LEW rat transplanted with spleen cells of WKAH rat assessed as inhibition of enlargement of draining popliteal lymph node administered qd for 4 days. Type of assay: functional. The settings on record: 96 h, read-out: ID50 (the source's name). The method, boiled down:
as §1
`CCc1cc(-c2ncc(-c3ccc(CN4CC(C(=O)O)C4)nc3CC)s2)ccc1CC(C)C`: the ED50 worked out at 0.74 mg/kg.
On the same count and under the same terms, under `CCc1cc(CN2CC(C(=O)O)C2)sc1-c1ncc(-c2ccc(C(C)C)c(C)c2)s1` stands 1.07 mg/kg; under `CCc1cc(-c2cnc(-c3sc(CN4CC(C(=O)O)C4)cc3CC)s2)ccc1OC(C)C`, 0.16 mg/kg; under `CCc1cc(CN2CC(C(=O)O)C2)sc1-c1cnc(-c2ccc(OC(C)C)c(C)c2)s1`, 0.19 mg/kg.
Regarding `CCc1nc(CN2CC(C(=O)O)C2)ccc1-c1cnc(-c2ccc(CC(C)C)c(C)c2)s1`, the ED50 came to 0.64 mg/kg.
For the compound `CCc1cc(CN2CC(C(=O)O)C2)sc1-c1ncc(-c2ccc(OC(C)C)c(C(C)C)c2)s1`, the ED50 was 0.53 mg/kg.
Same read-out and setting: under `CCc1cc(CN2CC(C(=O)O)C2)sc1-c1ncc(-c2ccc(OC(C)C)c(F)c2)s1` stands 0.48 mg/kg; under `CCc1cc(CN2CC(C(=O)O)C2)sc1-c1ncc(-c2ccc(O[C@@H](C)CC)c(C)c2)s1`, 0.32 mg/kg.

The next assay deals with Sphingosine 1-phosphate receptor 1 (Homo sapiens, UniProt P21453). Nature of the assay: Agonist activity at human S1P1 receptor by [S35]GTPgammaS binding assay. Type of assay: functional.
Sequence of Sphingosine 1-phosphate receptor 1 (P21453 whole entry): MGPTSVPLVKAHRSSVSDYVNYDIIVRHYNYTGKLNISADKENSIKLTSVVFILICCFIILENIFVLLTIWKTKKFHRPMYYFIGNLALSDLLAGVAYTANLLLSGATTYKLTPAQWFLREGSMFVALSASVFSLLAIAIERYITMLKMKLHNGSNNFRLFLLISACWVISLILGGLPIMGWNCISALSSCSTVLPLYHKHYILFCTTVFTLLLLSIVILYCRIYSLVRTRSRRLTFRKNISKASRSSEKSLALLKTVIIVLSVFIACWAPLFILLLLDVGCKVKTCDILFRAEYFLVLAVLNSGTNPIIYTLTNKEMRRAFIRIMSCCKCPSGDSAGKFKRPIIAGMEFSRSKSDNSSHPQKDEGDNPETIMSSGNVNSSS
Conditions: not given
The method, boiled down:
as §2
On to `CCc1cc(-c2ncc(-c3ccc(CN4CC(C(=O)O)C4)nc3CC)s2)ccc1CC(C)C`, for which a half-maximal response (EC50) required 5.4 nM.
Compound `CCc1cc(CN2CC(C(=O)O)C2)sc1-c1ncc(-c2ccc(C(C)C)c(C)c2)s1` returned an EC50 of 3.5 nM.
The same measure, in the same setting: under `CCc1cc(-c2cnc(-c3sc(CN4CC(C(=O)O)C4)cc3CC)s2)ccc1OC(C)C` stands 3.4 nM; under `CCc1cc(CN2CC(C(=O)O)C2)sc1-c1cnc(-c2ccc(OC(C)C)c(C)c2)s1`, 11 nM; under `CCc1nc(CN2CC(C(=O)O)C2)ccc1-c1cnc(-c2ccc(CC(C)C)c(C)c2)s1`, 4.1 nM.
Compound `CCc1cc(CN2CC(C(=O)O)C2)sc1-c1ncc(-c2ccc(OC(C)C)c(C(C)C)c2)s1` returned an EC50 of 1.3 nM.
In turn, `CCc1cc(CN2CC(C(=O)O)C2)sc1-c1ncc(-c2ccc(Oc3ccccc3)cc2)o1` showed an EC50 of 90 nM.
Take `CCc1cc(CN2CC(C(=O)O)C2)sc1-c1cnc(-c2ccc(Oc3ccccc3)cc2)o1`: the 50% effective concentration (EC50) was determined as 300 nM.
Still for that read-out and setting: the value for `CCc1cc(CN2CC(C(=O)O)C2)sc1-c1ncc(-c2ccc(OC(C)C)c(F)c2)s1` was 5.8 nM.
On the same count and under the same terms, the value for `CCc1cc(CN2CC(C(=O)O)C2)sc1-c1nnc(-c2ccc(Oc3ccccc3)cc2)o1` was 54 nM; that for `CCc1cc(CN2CC(C(=O)O)C2)sc1-c1ncc(-c2ccc(OC(C)C)c(Cl)c2)s1` was 3.2 nM.
`CCCc1cc(-c2cnc(-c3sc(CN4CC(C(=O)O)C4)cc3CC)s2)ccc1OC(C)C` displayed a concentration giving a half-maximal response (EC50) of 1.1 nM.
Still for that read-out and setting: the value for `CCc1cc(CN2CC(C(=O)O)C2)sc1-c1ncc(-c2ccc(O[C@@H](C)CC)c(C)c2)s1` was 6 nM.

The term inhibition in vivo denotes the share of the control response that was lost under treatment. Usually EC50 stands for the midpoint of the concentration-response curve.
